Tests used:
CYP1B1 [1] = molecular target: T1, CYP1B1 (Homo sapiens, UniProt Q16678); assay: Inhibition of recombinant human CYP1B1 expressed in supersomes coexpressing P450 reductase at 0.3 uM using 7-ethyl-O-resorufin as substrate after 45 mins in presence of NADPH by fluorescence assay relative to control; conditions: probe 7-ethyl-O-resorufin
T1 sequence (Q16678 whole entry): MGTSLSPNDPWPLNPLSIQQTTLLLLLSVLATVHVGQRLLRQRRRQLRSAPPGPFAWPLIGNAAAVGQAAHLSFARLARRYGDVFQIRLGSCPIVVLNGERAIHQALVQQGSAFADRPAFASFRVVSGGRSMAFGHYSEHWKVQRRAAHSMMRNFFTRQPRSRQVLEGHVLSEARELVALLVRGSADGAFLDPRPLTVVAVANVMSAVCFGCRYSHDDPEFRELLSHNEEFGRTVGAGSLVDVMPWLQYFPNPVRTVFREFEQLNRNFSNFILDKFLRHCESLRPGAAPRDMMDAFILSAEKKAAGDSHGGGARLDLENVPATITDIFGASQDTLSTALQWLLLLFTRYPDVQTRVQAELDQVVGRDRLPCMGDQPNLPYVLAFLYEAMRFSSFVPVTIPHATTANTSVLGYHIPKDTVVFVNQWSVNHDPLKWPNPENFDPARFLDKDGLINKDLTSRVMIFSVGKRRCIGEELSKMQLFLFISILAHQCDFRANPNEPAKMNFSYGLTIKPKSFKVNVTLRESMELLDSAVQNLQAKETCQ

Cytochrome P450 1B1 = molecular target: T2, Cytochrome P450 1B1 (Homo sapiens, UniProt Q16678); assay: Inhibition of recombinant human CYP1B1 expressed in supersomes coexpressing P450 reductase using 7-ethyl-O-resorufin as substrate after 45 mins in presence of NADPH by fluorescence assay
T2 sequence (Q16678 whole entry): T1 sequence (Q16678 whole entry)

CYP1B1 [2] = molecular target: T1, CYP1B1; assay: Potency index, ratio of alpha-naphthoflavone IC50 to compound IC50 for inhibition of recombinant human CYP1B1 expressed in supersomes coexpressing P450 reductase; conditions: read-out: Ratio IC50
How it was run: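 EROD assay on recombinant human CYP1B1 with NADPH as cofactor. Resorufin ethyl ether is the substrate, and conversion to resorufin is read by fluorescence.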

[3] = Drug uptake in rat plasma at 2 mg/kg, sc administered as single dose measured at 2 hrs post dose by LC-MS analysis; format: ADME, organism-based
How it was run: (§1)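 Rats given one subcutaneous injection of the 17β-alcohol parent at 2.0 mg/kg (0.66 mg in PG:DMSO 92:8). Plasma levels of the parent and of its 17-keto metabolite were followed over time. AUC (ng.h/mL) was calculated for each species and for the two combined.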

[4] = Drug metabolism in rat plasma assessed as 2-(3-pyridinyl)-3-hydroxy-estra-1,3,5(10)-trien-17-one formation at 2 mg/kg, sc administered as single dose measured at 2 hrs post dose by LC-MS analysis; format: ADME, organism-based; conditions: in vivo; how it was run: as §1
[5] = AUC (0 to 24 hrs) in rat plasma at 2 mg/kg, sc administered as single dose measured at 2 hrs post dose by LC-MS analysis; format: ADME, organism-based; design: time < 24 hr, dose 2 mg/kg, route subcutaneous; how it was run: as §1
Rattus norvegicus = assay: AUC (0 to 24 hrs) in rat plasma assessed as 2-(3-pyridinyl)-3-hydroxy-estra-1,3,5(10)-trien-17-one level at 2 mg/kg, sc administered as single dose measured at 2 hrs post dose by LC-MS analysis; format: ADME, organism-based; design: dose 2 mg/kg, time < 24 hr, route subcutaneous; conditions: in vivo; how it was run: as §1

inhibition at 0.75 h, 0.3 µM (CYP1B1 [1]) | SMILES | other results
20.9% | C[C@]12CC[C@@H]3c4ccc(O)c(-c5ccncc5)c4CC[C@H]3[C@@H]1CC[C@@H]2O | –
28.2% | C[C@]12CC[C@@H]3c4ccc(-c5cccnc5)cc4CC[C@H]3[C@@H]1CCC2=O | –
94% | O=c1cc(-c2ccccc2)oc2c1ccc1ccccc12 [ALPHA-NAPHTHOFLAVONE] | –
85.4% | C[C@]12CC[C@@H]3c4cc(-c5cccnc5)c(O)cc4CC[C@H]3[C@@H]1CC[C@@H]2O | IC50 (Cytochrome P450 1B1): 11 nM; selectivity ratio (CYP1B1 [2]): 7.5; concentration at 2 h [3]: 4 ng/mL; Drug metabolism [4]: 7 ng/mL; AUC(0-t) at 24 h [5]: 12.8 ng·h/mL; AUC (Rattus norvegicus): 33.2 ng·h/mL
19.6% | C[C@]12CC[C@@H]3c4ccc(-c5cccnc5)cc4CC[C@H]3[C@@H]1CC[C@@H]2O | –
28.9% | C[C@]12CC[C@@H]3c4ccc(O)c(-c5cccnc5)c4CC[C@H]3[C@@H]1CC[C@@H]2O | –
21.3% | C[C@]12CC[C@@H]3c4cc(-c5ccncc5)c(O)cc4CC[C@H]3[C@@H]1CCC2=O | IC50 (Cytochrome P450 1B1): 120 nM
13.3% | C[C@]12CC[C@@H]3c4ccc(S)cc4CC[C@H]3[C@@H]1CCC2=O | –
6.1% | C[C@]12CC[C@@H]3c4ccc(-c5ccncc5)cc4CC[C@H]3[C@@H]1CCC2=O | –
37.8% | C[C@]12CC[C@@H]3c4cc(-c5cccnc5)c(O)cc4CC[C@H]3[C@@H]1CCC2=O | IC50 (Cytochrome P450 1B1): 63 nM
14% | C[C@]12CC[C@@H]3c4ccc(O)c(-c5cccnc5)c4CC[C@H]3[C@@H]1CCC2=O | –
12.4% | C[C@]12CC[C@@H]3c4ccc(O)cc4CC[C@H]3[C@@H]1CC[C@@H]2O [ESTRADIOL] | –
16.9% | C[C@]12CC[C@@H]3c4ccc(O)c(-c5ccncc5)c4CC[C@H]3[C@@H]1CCC2=O | –
19.5% | C[C@]12CC[C@@H]3c4ccc(-c5ccncc5)cc4CC[C@H]3[C@@H]1CC[C@@H]2O | –

SMILES | inhibition at 0.75 h, 0.3 µM (CYP1B1 [1]) | other results
C[C@]12CC[C@@H]3c4cc(-c5ccncc5)c(O)cc4CC[C@H]3[C@@H]1CC[C@@H]2O | 87.4% | IC50 (Cytochrome P450 1B1): 32 nM; selectivity ratio (CYP1B1 [2]): 2.5

Source: ChEMBL document CHEMBL4130563, “Structure-Based Design and Synthesis of New Estrane-Pyridine Derivatives as Cytochrome P450 (CYP) 1B1 Inhibitors” (ACS Med Chem Lett, 2017)
